Test results taken from ChEMBL document CHEMBL1123005, “1-Azacycloalkyl-1,4-benzodiazepin-2-ones with antianxiety-antidepressant actions” (J Med Chem, 1985).
Calls of active or inactive are those of the source. The calls are words filed in the database; no cut-off is given here.

Tests used:
Mus musculus [1] = assay: Effective dose against tetrabenazine induced ptosis in mice administered through subcutaneous route; format: functional; details: sc
How it was run: (§1)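 Male DS mice, 20-27 g, groups of five. Compound given po or sc in saline or gum arabic at 0.1 mL/10 g. Tetrabenazine 50 mg/kg sc given 1, 4 or 24 h later. Ptosis scored 1-4 at 1 h after TBZ, with ridit transformation. Dose for 50% prevention by regression.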

[2] = target: GABA-A receptor; anion channel (Rattus norvegicus) (UniProt O09028+P15431+P18506+P18508+P19969+P20236+P23574+P23576+P28471+P28473+P30191+P62813+P63079+P63138+Q91ZM7+Q9ES14); assay: Binding constant was determined by displacing potential to [3H]-diazepam binding in cerebral cortex homogenates of rat; format: tissue-based
How it was run: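 Wistar rat cerebral cortex homogenate incubated with compound and 2 nM [3H]diazepam at 0 °C for 60 min. Bound label trapped on glass filters and counted by scintillation. Ki = IC50/(1 + L/Kd).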

Mus musculus [3] = assay: Effective dose against pentylenetetrazole intoxicity in mice administered subcutaneously; NE = not effective at dose 10 mg/kg; format: functional, organism-based; parameters: dose 10 mg/kg
Rattus norvegicus [4] = species: Rattus norvegicus; assay: Inhibitory activity against uptake of [3H]norepinephrine into rat brain synaptosomes.; format: functional
How it was run: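 P2 synaptosomes from male Wistar rat cerebral cortex incubated with [3H]norepinephrine at 37 °C for 20 min, with compound at 5-6 concentrations. Stopped by Krebs-Henseleit dilution and glass-fibre filtration, then scintillation counting. IC50 taken as the concentration giving 50% uptake inhibition.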

Mus musculus [5] = assay: Effective dose against pentylenetetrazole intoxicity in mice administered orally; format: functional
Rattus norvegicus [6] = assay: Effective dose was evaluated by their anticonflict effect in rats when administered through oral route; format: functional
How it was run: (§2)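 Wistar rats in groups of 5-8, Geller-Seifter conflict procedure. Rats trained to lever-press for food on a variable-interval 60-s schedule. Oral dosing. A dose counted positive when shocks exceeded 12 or shock ratio exceeded 4 over four consecutive tone periods. ED50 with 95% limits by probit.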

Mus musculus [7] = assay: Effective dose against tetrabenazine induced ptosis in mice administered subcutaneously; format: functional; details: sc; how it was run: as §1
Mus musculus [8] = assay: Effective dose against tetrabenazine induced ptosis in mice administered orally; format: functional; how it was run: as §1
[9] = Acute toxicity was measured in mice after peroral administration (1306-1666); format: organism-based; details: mouse, in vivo, po
How it was run: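 Male DS mice, 20-26 g, given compound orally; mortality checked the day after treatment in groups of 10. LD50 by probit method, or by up-and-down method of Brownlee et al. (n = 5) where estimated.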

Mus musculus [10] = assay: Effective dose against pentylenetetrazole intoxicity in mice administered subcutaneously at 20 mg/kg; format: functional; details: sc, route subcutaneous
Rattus norvegicus [11] = assay: Percent inhibition was evaluated by their anticonflict effect in rats when administered through oral route at 8 mg/kg; format: functional; how it was run: as §2
Mus musculus [12] = assay: Effective dose against tetrabenazine induced ptosis in mice administered orally.; format: functional; details: po; how it was run: as §1
Mus musculus [13] = assay: Effective dose against pentylenetetrazole intoxicity in mice administered through subcutaneous route; format: functional; details: sc
Mus musculus [14] = assay: Effective dose against tetrabenazine induced ptosis in mice administered subcutaneously at 50 mg/kg; format: functional; details: sc, route subcutaneous; how it was run: as §1
Rattus norvegicus [15] = assay: Percent anticonflict effect in rats when administered through oral route at 16 mg/kg; format: functional; how it was run: as §2
[16] = Mus musculus, po, read-out: ED50

SMILES	K2 [2]	IC50 (Rattus norvegicus [4])	ED50 (Mus musculus [5])	ED50 (Mus musculus [5]; [16])	ED50 (Rattus norvegicus [6])	ED50 (Mus musculus [7])	ED50 (Mus musculus [8])	ED50 (Mus musculus [8]; [16])	other results
CCOC(=O)N1CCC(N2C(=O)CN=C(c3ccccc3)c3ccccc32)CC1	2.3 µM								ED50 (Mus musculus [1]): 0.65 mg/kg; ED50 (Mus musculus [3]): inactive
O=C1CN=C(c2ccccc2F)c2cc(Cl)ccc2N1C1CCNCC1	0.036 µM	0.118 µM	11.39 mg/kg	14.2 mg/kg	6.51 mg/kg	0.08 mg/kg	0.67 mg/kg	0.76 mg/kg	LD50 [9]: 1480 mg/kg
CN1CCC(N2C(=O)CN=C(c3ccccc3)c3cc(Cl)ccc32)CC1				29.9 mg/kg	8.4 mg/kg	0.85 mg/kg	0.74 mg/kg	0.58 mg/kg	inhibition in vivo at 20 mg/kg (Mus musculus [10]): 50%
O=C1CN=C(c2ccccc2F)c2cc(Cl)ccc2N1C1CCNC1 (centres undefined)	0.73 µM			20.1 mg/kg		28.9 mg/kg			inhibition in vivo at 8 mg/kg (Rattus norvegicus [11]): 60%; ED50 (Mus musculus [12]): 0.4 mg/kg
CN1CCC(N2C(=O)CN=C(c3ccccc3Cl)c3cc(Cl)ccc32)CC1	0.021 µM	39.9 µM		3.24 mg/kg				26.1 mg/kg	ED50 (Mus musculus [13]): 1.69 mg/kg; inhibition in vivo at 50 mg/kg (Mus musculus [14]): 23%
CN1CCC(N2C(=O)CN=C(c3ccccc3)c3cc(F)ccc32)CC1	2.42 µM		25.79 mg/kg	30 mg/kg				1.41 mg/kg	inhibition in vivo at 16 mg/kg (Rattus norvegicus [15]): 20%
